Starred links: 1 amine or outer side, 2 acyl side, 3 side chain; linkers in the order of their positions; H or OH if unused. Non-standard residues stand in square brackets, D forms with d. Residues, ends and D or L forms follow the SMILES beside them. ξ: configuration not given here. *: point of attachment. ξLeuψ(P(O)(OH)CH2)ξVal = CC(C)CC(N[*:1])P(=O)(O)CC(C(=O)[*:2])C(C)C; X1 = CC(C)CC(N[*:1])P(=O)(O)C[C@@H](C(=O)[*:2])C(C)C; X2 = CC(C)CC(N[*:1])P(=O)(O)CCC(=O)[*:2]; X3 = CC(C)CC(N[*:1])P(=O)(O)CC(=O)[*:2]; NMeH = CN[C@@H](Cc1c[nH]cn1)C(=O)O; NMeF = CN[C@@H](Cc1ccccc1)C(=O)O; ξR = N=C(N)NCCCC(N)C(=O)O; Cbz = O=C(OCc1ccccc1)*; Boc = CC(C)(C)OC(=O)*; OtBu = CC(C)(C)O*
Target: T1, Renin (Homo sapiens, UniProt P00797)
T1 sequence (P00797 whole entry): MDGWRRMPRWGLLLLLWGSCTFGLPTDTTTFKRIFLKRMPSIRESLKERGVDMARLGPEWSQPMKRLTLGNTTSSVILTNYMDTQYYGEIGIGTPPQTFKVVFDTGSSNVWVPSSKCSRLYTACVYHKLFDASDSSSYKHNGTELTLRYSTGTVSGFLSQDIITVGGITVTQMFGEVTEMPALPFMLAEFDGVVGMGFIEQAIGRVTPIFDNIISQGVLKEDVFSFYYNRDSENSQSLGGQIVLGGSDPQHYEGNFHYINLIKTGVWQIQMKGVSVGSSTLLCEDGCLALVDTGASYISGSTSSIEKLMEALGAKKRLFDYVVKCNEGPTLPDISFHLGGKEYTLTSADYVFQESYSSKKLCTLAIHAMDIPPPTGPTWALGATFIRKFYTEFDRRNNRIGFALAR
Assay: In vitro inhibition against human plasma renin at pH 7.2 was determined
Format: cell-free
Outline: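 Human plasma renin activity assayed in vitro at pH 7.2 with the synthetic peptides added. IC50 is the peptide concentration that lowered plasma renin activity by 50%.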

Structure (SMILES) | IC50
CC(C)CC(NC(=O)[C@H](Cc1c[nH]cn1)NC(=O)[C@H](Cc1ccccc1)NC(=O)[C@H]1CCCN1C(=O)OCc1ccccc1)P(=O)(O)O (some centres not stated) | 6.4 µM
CC[C@H](C)[C@H](NC(=O)CCP(=O)(O)[C@@H](CC(C)C)NC(=O)[C@H](Cc1c[nH]cn1)NC(=O)[C@H](Cc1ccccc1)NC(=O)[C@H]1CCCN1C(=O)[C@H](CCCN=C(N)N)NC(=O)[C@H](CCCN=C(N)N)NC(=O)OCc1ccccc1)C(=O)N[C@@H](Cc1c[nH]cn1)C(N)=O | 10 µM
CC[C@H](C)[C@H](NC(=O)[C@@H](CP(=O)(O)[C@@H](CC(C)C)NC(=O)[C@H](Cc1c[nH]cn1)NC(=O)[C@H](Cc1ccccc1)NC(=O)[C@H]1CCCN1C(=O)[C@H](CCCN=C(N)N)NC(=O)[C@H](CCCN=C(N)N)NC(=O)OCc1ccccc1)C(C)C)C(=O)N[C@@H](Cc1c[nH]cn1)C(N)=O | 0.1 µM
COC(=O)C(CP(=O)(O)C(CC(C)C)NC(=O)CC(O)C(CC(C)C)NC(=O)[C@H](Cc1cnc[nH]1)NC(=O)[C@H](Cc1ccccc1)NC(=O)OCc1ccccc1)C(C)C (some centres not stated) | > 30 µM
COC(=O)CC(O)[C@H](CC(C)C)NC(=O)[C@H](C)NC(=O)C(CP(=O)(O)C(CC(C)C)NC(=O)[C@H](Cc1c[nH]cn1)NC(=O)[C@H](Cc1ccccc1)NC(=O)[C@H]1CCCN1C(=O)OCc1ccccc1)C(C)C (some centres not stated) | 0.9 µM
CC[C@H](C)[C@H](NC(=O)C(CP(=O)(O)C(CC(C)C)NC(=O)[C@H](Cc1cnc[nH]1)NC(=O)[C@H](Cc1ccccc1)NC(=O)[C@H]1CCCN1C(=O)[C@H](Cc1cnc[nH]1)NC(=O)[C@H]1CCCN1)C(C)C)C(=O)N[C@@H](Cc1cnc[nH]1)C(=O)N[C@@H](CCCCN)C(=O)O (some centres not stated) | 0.07 µM
CC[C@H](C)[C@H](NC(=O)C(CP(=O)(O)C(CC(C)C)NC(=O)[C@H](Cc1cnc[nH]1)NC(=O)[C@H](Cc1ccccc1)NC(=O)[C@H]1CCCN1C(=O)OCc1ccccc1)C(C)C)C(=O)N[C@@H](Cc1cnc[nH]1)C(N)=O (some centres not stated) | 0.6 µM
CC(C)CC(NC(=O)[C@H](Cc1cnc[nH]1)NC(=O)[C@H](Cc1ccccc1)NC(=O)[C@H]1CCCN1C(=O)OCc1ccccc1)[PH](=O)O (some centres not stated) | > 30 µM
CC[C@H](C)[C@H](NC(=O)C(CP(=O)(O)C(CC(C)C)NC(=O)[C@H](Cc1ccccc1)NC(=O)[C@H](Cc1ccccc1)NC(=O)OC(C)(C)C)C(C)C)C(=O)N[C@@H](Cc1cnc[nH]1)C(N)=O (some centres not stated) (Boc-FF[ξLeuψ(P(O)(OH)CH2)ξVal]IH-NH2) | 6 µM
CC[C@H](C)[C@H](NC(=O)C(CP(=O)(O)C(CC(C)C)NC(=O)[C@H](Cc1ccccc1)N(C)C(=O)[C@H](Cc1ccccc1)NC(=O)OC(C)(C)C)C(C)C)C(=O)N[C@@H](Cc1c[nH]cn1)C(N)=O (some centres not stated) (Boc-F[NMeF][ξLeuψ(P(O)(OH)CH2)ξVal]IH-NH2) | > 30 µM
CC[C@H](C)[C@H](NC(=O)C(CP(=O)(O)C(CC(C)C)NC(=O)[C@H](Cc1c[nH]cn1)N(C)C(=O)[C@H](Cc1ccccc1)NC(=O)OC(C)(C)C)C(C)C)C(=O)N[C@@H](Cc1c[nH]cn1)C(N)=O (some centres not stated) (Boc-F[NMeH][ξLeuψ(P(O)(OH)CH2)ξVal]IH-NH2) | > 30 µM
CC[C@H](C)[C@H](NC(=O)[C@H](CP(=O)(O)C(CC(C)C)NC(=O)[C@H](Cc1cnc[nH]1)NC(=O)[C@H](Cc1ccccc1)NC(=O)OCc1ccccc1)C(C)C)C(=O)N[C@@H](Cc1cnc[nH]1)C(N)=O (some centres not stated) (Cbz-FH[X1]IH-NH2) | 2 µM
CC[C@H](C)[C@H](NC(=O)CCP(=O)(O)C(CC(C)C)NC(=O)[C@H](Cc1cnc[nH]1)NC(=O)[C@H](Cc1ccccc1)NC(=O)OCc1ccccc1)C(=O)N[C@@H](Cc1cnc[nH]1)C(N)=O (some centres not stated) (Cbz-FH[X2]IH-NH2) | > 30 µM
CC[C@H](C)[C@H](NC(=O)CP(=O)(O)C(CC(C)C)NC(=O)[C@H](Cc1cnc[nH]1)NC(=O)[C@H](Cc1ccccc1)NC(=O)OCc1ccccc1)C(=O)N[C@@H](Cc1cnc[nH]1)C(N)=O (some centres not stated) (Cbz-FH[X3]IH-NH2) | > 30 µM
CC[C@H](C)[C@H](NC(=O)C(CP(=O)(O)C(CC(C)C)NC(=O)[C@H](Cc1cnc[nH]1)NC(=O)[C@H](Cc1ccccc1)NC(=O)OCc1ccccc1)C(C)C)C(=O)N[C@@H](Cc1ccccc1)C(N)=O (some centres not stated) (Cbz-FH[ξLeuψ(P(O)(OH)CH2)ξVal]IF-NH2) | 5 µM
CC[C@H](C)[C@H](NC(=O)C(CP(=O)(O)C(CC(C)C)NC(=O)[C@H](Cc1c[nH]cn1)NC(=O)[C@H](Cc1ccccc1)NC(=O)OCc1ccccc1)C(C)C)C(=O)NC(CCCN=C(N)N)C(=O)OC(C)(C)C (some centres not stated) (Cbz-FH[ξLeuψ(P(O)(OH)CH2)ξVal]I[ξR]-OtBu) | > 30 µM
CC[C@H](C)[C@H](NC(=O)C(CP(=O)(O)C(CC(C)C)NC(=O)[C@H](Cc1c[nH]cn1)NC(=O)[C@H](Cc1ccccc1)NC(=O)CNC(=O)OCc1ccccc1)C(C)C)C(=O)N[C@@H](Cc1c[nH]cn1)C(N)=O (some centres not stated) (Cbz-GFH[ξLeuψ(P(O)(OH)CH2)ξVal]IH-NH2) | 0.8 µM

From ChEMBL document CHEMBL1124603, “Renin inhibitors. Synthesis of transition-state analogue inhibitors containing phosphorus acid derivatives at the scissile bond” (J Med Chem, 1989)
